Experiments:
[1] = molecular target: T1, P2X purinoceptor 7 (Homo sapiens) (UniProt Q99572); assay: Antagonist activity at human P2X7 receptor expressed in HEK293 cells assessed as inhibition of BzATP-induced ethidium bromide uptake at 10 uM after 2 hrs by fluorescence analysis
T1 sequence (whole entry): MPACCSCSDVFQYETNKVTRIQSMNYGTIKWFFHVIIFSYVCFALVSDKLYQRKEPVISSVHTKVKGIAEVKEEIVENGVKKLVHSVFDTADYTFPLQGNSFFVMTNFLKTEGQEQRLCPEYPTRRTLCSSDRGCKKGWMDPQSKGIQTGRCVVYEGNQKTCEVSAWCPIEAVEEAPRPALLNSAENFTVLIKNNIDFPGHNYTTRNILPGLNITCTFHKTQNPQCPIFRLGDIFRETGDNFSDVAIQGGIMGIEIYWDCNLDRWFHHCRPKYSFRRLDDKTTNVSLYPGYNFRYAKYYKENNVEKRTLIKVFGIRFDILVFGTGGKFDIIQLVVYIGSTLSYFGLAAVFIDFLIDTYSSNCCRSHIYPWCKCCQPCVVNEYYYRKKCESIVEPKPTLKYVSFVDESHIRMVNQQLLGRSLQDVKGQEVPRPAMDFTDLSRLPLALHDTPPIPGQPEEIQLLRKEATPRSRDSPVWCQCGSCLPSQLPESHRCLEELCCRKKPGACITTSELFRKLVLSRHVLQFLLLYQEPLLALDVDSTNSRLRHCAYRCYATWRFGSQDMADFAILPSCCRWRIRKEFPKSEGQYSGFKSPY

P2X purinoceptor 7 [2] = molecular target: T2, P2X purinoceptor 7 (Homo sapiens, UniProt Q99572); assay: Antagonist activity at human P2X7 receptor expressed in HEK293 cells assessed as inhibition of BzATP-induced ethidium bromide uptake after 2 hrs by fluorescence analysis; assay type: functional, cell-based
T2 sequence (Q99572 whole entry): T1 sequence (whole entry)

P2X purinoceptor 7 [3] = molecular target: T2, P2X purinoceptor 7; assay: Antagonist activity at human P2X7 receptor in human THP1 cells assessed as inhibition of BzATP-induced IL-1beta release pretreated for 30 mins before bzATP challenge measured after 30 mins by ELISA
[4] = molecular target: T1, P2X purinoceptor 7 (Homo sapiens); assay: Antagonist activity at human P2X7 receptor expressed in HEK293 cells assessed as inhibition of BzATP-induced ethidium bromide uptake at 20 uM after 2 hrs by fluorescence analysis; assay type: functional, cell-based
[5] = molecular target: T3, P2X purinoceptor 1 (Mus musculus) (UniProt P51576); assay: Antagonist activity at mouse P2X1 receptor expressed in Xenopus oocytes assessed as reduction in ATP-induced ion current at 10 uM; assay type: functional, cell-based; set-up: scale not given: the % may be the effect or the level left; conditions: Oocyte
T3 sequence (whole entry): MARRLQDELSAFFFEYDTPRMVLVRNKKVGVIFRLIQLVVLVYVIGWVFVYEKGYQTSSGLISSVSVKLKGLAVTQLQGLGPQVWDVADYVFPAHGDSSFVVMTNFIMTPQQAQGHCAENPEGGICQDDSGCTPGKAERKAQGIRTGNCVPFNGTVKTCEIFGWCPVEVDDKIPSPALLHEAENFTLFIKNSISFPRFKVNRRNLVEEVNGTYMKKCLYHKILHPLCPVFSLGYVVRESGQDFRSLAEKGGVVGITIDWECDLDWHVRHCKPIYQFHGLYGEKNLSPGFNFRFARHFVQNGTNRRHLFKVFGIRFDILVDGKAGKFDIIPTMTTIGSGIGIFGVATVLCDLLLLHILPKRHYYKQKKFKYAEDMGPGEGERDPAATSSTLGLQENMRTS
How it was run: (§1)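 Two-electrode voltage clamp on Xenopus oocytes made to express the receptor by microinjection of capped cRNA. Currents were evoked by 2 μM ATP, and the test compound was given at 10 μM. The read-out is the percent reduction of the ATP-induced ion current.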

[6] = molecular target: T4, P2X purinoceptor 3 (Homo sapiens) (UniProt P56373); assay: Antagonist activity at human P2X3 receptor expressed in Xenopus oocytes assessed as reduction in ATP-induced ion current at 10 uM; assay type: functional, cell-based; set-up: scale not given: the % may be the effect or the level left; conditions: Oocyte
T4 sequence (whole entry): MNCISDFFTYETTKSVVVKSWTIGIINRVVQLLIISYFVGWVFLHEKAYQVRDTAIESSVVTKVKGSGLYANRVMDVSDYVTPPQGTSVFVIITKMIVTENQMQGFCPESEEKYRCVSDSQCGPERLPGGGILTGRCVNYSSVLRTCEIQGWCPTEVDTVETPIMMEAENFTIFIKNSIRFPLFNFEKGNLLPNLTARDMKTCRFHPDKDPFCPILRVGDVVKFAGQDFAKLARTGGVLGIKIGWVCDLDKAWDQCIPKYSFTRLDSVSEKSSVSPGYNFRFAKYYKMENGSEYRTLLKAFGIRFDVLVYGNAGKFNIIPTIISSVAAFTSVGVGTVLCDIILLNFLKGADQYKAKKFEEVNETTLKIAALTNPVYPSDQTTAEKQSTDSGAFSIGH
How it was run: as §1

Row | inhibition [1] | IC50 (P2X purinoceptor 7 [2]) | Compound | also measured
1 | < 20% | – | O=C(NNc1c(Cl)cncc1Cl)c1ccccc1 | –
2 | – | 1400 nM | O=C(NNc1c(Cl)cncc1Cl)C12CC3CC(CC1C3)C2 | –
3 | < 20% | – | O=C(/C=C/c1ccccc1)NNc1c(Cl)cncc1Cl | –
4 | < 20% | – | O=C(CCc1ccccc1)NNc1ccncc1 | –
5 | < 20% | – | O=C(NCc1ccccc1)NNc1c(Cl)cncc1Cl | –
6 | – | 130 nM | O=C(CCC1CCCCC1)NNc1c(Cl)cncc1Cl | IC50 (P2X purinoceptor 7 [3]): 56 nM
7 | – | 1400 nM | O=C(CCc1ccccc1)NNc1c(Cl)cccc1Cl | –
8 | – | 210 nM | O=C(CC1CC2CCC1C2)NNc1c(Cl)cncc1Cl (configuration not stated) | –
9 | – | 280 nM | CN([C@@H](Cc1ccc(OS(=O)(=O)c2cccc3cnccc23)cc1)C(=O)N1CCN(c2ccccc2)CC1)S(=O)(=O)c1cccc2cnccc12 | IC50 (P2X purinoceptor 7 [3]): 120 nM
10 | – | 2800 nM | O=C(NNc1c(Cl)cncc1Cl)C1CC2CCC1C2 (configuration not stated) | –
11 | < 20% | – | O=C(CCc1ccccc1)NNc1c(F)cncc1F | –
12 | – | 2500 nM | O=C(Cc1ccc(Cl)cc1Cl)NNc1c(Cl)cncc1Cl | –
13 | – | 4.9 nM | O=C(NNc1c(Cl)cncc1Cl)C1C2CC3CC(C2)C(Br)C1C3 (configuration not stated) | IC50 (P2X purinoceptor 7 [3]): 1.3 nM
14 | < 20% | – | O=C(NNc1c(Cl)cncc1Cl)C1CC2C=CC1C2 (configuration not stated) | –
15 | – | 620 nM | O=C(Cc1ccc(Cl)cc1)NNc1c(Cl)cncc1Cl | –
16 | – | 1200 nM | O=C(CCc1cccc2ccccc12)NNc1c(Cl)cncc1Cl | –
17 | – | 370 nM | O=C(NNc1c(Cl)cncc1Cl)OCc1ccccc1 | –
18 | < 20% | – | O=C(Cc1ccc2ccccc2c1)NNc1c(Cl)cncc1Cl | –
19 | – | – | O=C(Cc1ccncc1)NNc1c(Cl)cncc1Cl | inhibition [4]: < 20%
20 | – | 1100 nM | O=C(CCc1ccc(Cl)cc1)NNc1c(Cl)cncc1Cl | –
21 | – | 770 nM | O=C(CCCc1ccccc1)NNc1c(Cl)cncc1Cl | –
22 | – | 200 nM | O=C(CC1CCCCCC1)NNc1c(Cl)cncc1Cl | IC50 (P2X purinoceptor 7 [3]): 42 nM
23 | – | 950 nM | O=C(CCCCCCc1ccccc1)NNc1c(Cl)cncc1Cl | –
24 | – | 1200 nM | O=C(CCCCc1ccccc1)NNc1c(Cl)cncc1Cl | –

Row | inhibition [1] | IC50 (P2X purinoceptor 7 [2]) | Compound | also measured
25 | < 20% | – | O=C(CCc1ccccc1)NNc1c(F)cccc1F | –
26 | – | 650 nM | O=C(CCc1ccccc1)NNc1c(Cl)cncc1Cl | IC50 (P2X purinoceptor 7 [3]): 320 nM
27 | – | 77 nM | O=C(NNc1c(Cl)cncc1Cl)C1C2CC3CC(C2)CC1C3 (configuration not stated) | IC50 (P2X purinoceptor 7 [3]): 130 nM
28 | – | 320 nM | O=C(NNc1c(Cl)cncc1Cl)C1Cc2ccccc21 (racemic) | –
29 | – | 730 nM | O=C(CC1CCCCC1)NNc1c(Cl)cncc1Cl | –
30 | < 20% | – | O=C(NNc1c(Cl)cncc1Cl)c1cc2ccccc2[nH]1 | –
31 | < 20% | – | Clc1cncc(Cl)c1NNCCCc1ccccc1 | –
32 | – | 1500 nM | COc1ccc(CCC(=O)NNc2c(Cl)cncc2Cl)cc1 | –
33 | – | 1100 nM | O=C(NNc1c(Cl)cncc1Cl)C1CCc2ccccc2C1 (racemic) | –
34 | – | 900 nM | Cc1cccc(C)c1NNC(=O)CCc1ccccc1 | –
35 | – | 13 nM | CC12CC3CC(C)(C1)CC(C(=O)NNc1c(Cl)cncc1Cl)(C3)C2 | Activity [5]: 10%; Activity [6]: 10%; IC50 (P2X purinoceptor 7 [3]): 9.2 nM
36 | < 20% | – | CN(Nc1c(Cl)cncc1Cl)C(=O)CCc1ccccc1 | –
37 | – | 1400 nM | Cc1ccc(CCC(=O)NNc2c(Cl)cncc2Cl)cc1 | –
38 | – | 1900 nM | O=C(CCCCCc1ccccc1)NNc1c(Cl)cncc1Cl | –
39 | < 20% | – | O=C(Cc1cccc2ccccc12)NNc1c(Cl)cncc1Cl | –
40 | – | 380 nM | O=C(CCC1CCCC1)NNc1c(Cl)cncc1Cl | –
41 | < 20% | – | O=C(CCc1ccccc1)NNc1cc(Cl)nc(Cl)c1 | –
42 | – | 1100 nM | O=C(Cc1ccccc1)NNc1c(Cl)cncc1Cl | –
43 | < 20% | – | O=C(CCc1ccccc1)Nc1c(Cl)cncc1Cl | –
44 | – | 340 nM | O=C(CC1C2CC3CC(C2)CC1C3)NNc1c(Cl)cncc1Cl (configuration not stated) | –
45 | – | 360 nM | O=C(CCCC1CCCCC1)NNc1c(Cl)cncc1Cl | –
46 | – | 4200 nM | O=C(NNc1c(Cl)cncc1Cl)C1Cc2ccccc2C1 | –
47 | – | 900 nM | O=C(CCc1ccc(F)cc1)NNc1c(Cl)cncc1Cl | –
48 | < 20% | – | O=C(CCc1ccc(O)cc1)NNc1c(Cl)cncc1Cl | –

From ChEMBL document CHEMBL2046433, “Structure-activity relationships and optimization of 3,5-dichloropyridine derivatives as novel P2X(7) receptor antagonists” (J Med Chem, 2012)
